Rows were chosen to be rich in hits. Some 3.2% of all compounds tested hit in one or more screens of this group.
MEKK2mut PB1 HTS: signal of MEK5 binding to mutant human MEKK2 PB1 domain; bead flow cytometry, Alexa488-MEK5 binding to MEKK2 mutant; percent response, % at 10 µM; 290,000 tested, 0.35% active; AID 1530; in the data active means percent response above about 24%, passing the limit was not always enough
Apaf-1 inh: human Apaf-1 inhibition; O14727; reconstituted apoptosome caspase-3 activity, DEVD-Rh110 fluorescence; inhibition, % at 20 µM; 330,000 tested, 0.71% active; AID 489030; active means inhibition of at least 40% at 20 µM
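System – cell-free apoptosome with Apaf-1, procaspase-3 and caspase-9 · Buffer or medium – pH 7.5 Hepes buffer with CHAPS, BSA, DTT · Also added – cytochrome c with DEVD-Rh110 · Times – 30 min compound preincubation, 50 min activation, room temperature · Technique – Rh110 fluorescence intensity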
UBC13 inh: blocks human UBC13 polyubiquitin chain formation | P61088 | TR-FRET | inhibition, % at 20 µM | 330,000 tested, 0.47% active | AID 485273; in the data active means inhibition above about 45%, passing the limit was not always enough
MEKK3 PB1 HTS: raises or lowers MEK5 binding to the human MEKK3 PB1 domain; Q99759; bead-based flow cytometry, Alexa488-MEK5 binding to MEKK3; actives lie on both sides; 0 = blocked by unlabeled MEK5, 100 = vehicle; binding response (% of control), % at 10 µM; 290,000 tested, 1.4% active; AID 1529;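 active means binding response more than 3 SD above or below the average of its plate-row segment, actives on both sides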;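 further: Alexa488 bead fluorescence after subtracting the streptavidin-only scavenger bead signal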
DSG3 Ab inh: human desmoglein-3 autoantibody binding inhibition. 310,000 tested, 0.48% active. binding (percent of control), % at 10 µM. P32926. DSG3-coupled beads, scFv-anti-DSG3-GFP binding, flow cytometry; hits give low values;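 active means binding more than 3 SD below its plate's average and above zero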;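 further: hits lower antibody fragment binding to DSG3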
MEKK2wt PB1 HTS: raises or lowers MEK5 binding to wildtype human MEKK2 PB1 domain; Q9Y2U5; bead flow cytometry, Alexa488-MEK5 binding to MEKK2 WT; actives lie on both sides; binding response (% of control), % at 10 µM; 290,000 tested, 1.1% active; AID 1531; in the data active means binding response below about 67% or above about 130%
MEKK2wt confirm: raises or lowers MEK5 binding to wildtype human MEKK2, retest. shares compounds with MEKK3 PB1 HTS. bead flow cytometry, Alexa488-MEK5 binding to MEKK2 WT; actives lie on both sides. binding response (% of control), % at 10 µM. 5,900 tested, 2.4% active. AID 1892; in the data active means binding response below about 16% or above about 210%; inactive means in between
MEKK2mut confirm: signal of MEK5 binding to mutant human MEKK2, retest; bead flow cytometry, Alexa488-MEK5 binding to MEKK2 mutant; shares compounds with MEKK3 PB1 HTS; 5,900 tested, 2% active; AID 1893; percent response, % at 10 µM; in the data active means percent response mostly above about 71%, no sharp cut-off; inactive means mostly below about 38%;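 further: higher means compound restores mutant binding toward wildtype level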
MEKK3 confirm: MEKK3-MEK5 PB1 inhibition, single concentration confirmation; shares compounds with MEKK3 PB1 HTS; bead flow cytometry, Alexa488-MEK5 binding to MEKK3; hits give low values; binding response (% of control), % at 10 µM; 5,900 tested, 1.8% active;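 active means binding response below 72% of control, or above a set upper limit, though filed actives all read lower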
A number is an active result; - = inactive; . = no result given; [ ] = remark or other dose.

SMILES	MEKK2mut PB1 HTS	Apaf-1 inh	UBC13 inh	MEKK3 PB1 HTS	DSG3 Ab inh	MEKK2wt PB1 HTS	MEKK2wt confirm	MEKK2mut confirm	MEKK3 confirm
COc1ccc(Br)cc1CN1CCN(Cc2c[nH]c3ccccc23)CC1	27	-	-	-	-	-	-	-	-
COc1ccc(CN2C(=O)C(CC(=O)NC3CCCCC3)CC(C(=O)N(C(C)C)C(C)C)=C2C)cc1 (stereo not drawn)	.	.	.	.	-	.	.	.	.
O=C(CCOc1ccccc1)Nc1ccnn1C1CCN(Cc2ccc(O)cc2)CC1	-	-	-	-	-	148	-	-	-
Cc1ccc(Cn2c(SCC(=O)NCC3CCCO3)nc3ccsc3c2=O)cc1 (stereo not drawn)	-	-	-	-	-	-	.	.	.
CCC(Oc1ccc(C)c(C)c1)C(=O)N1CCCN(C)CC1 (stereo not drawn)	-	-	-	-	.	-	.	.	.
CCN(C(=O)COC(=O)c1cc(=O)[nH]c2ccccc12)C1CCS(=O)(=O)C1 (stereo not drawn)	-	-	-	37[inhibitor]	-	37[inhibitor]	-	-	-
COC(=O)C1CCN(C(=O)COC(=O)c2cccc(NS(=O)(=O)c3ccccc3)c2)CC1	.	-	-	.	-	.	.	.	.
O=c1[nH]cc(CCCc2ccccc2)c(=O)[nH]1	.	.	.	.	-	.	.	.	.
Cc1ccccc1C(=O)N1[C@@H](C(C)C)COc2cc(Br)ccc2S1(=O)=O	.	.	.	.	-	.	.	.	.
C#CCN1C=C(C(=O)OCC)C(C)N(Cc2ccccc2I)S1(=O)=O (stereo not drawn)	.	-	.	.	-	.	.	.	.
CCOCc1nnc(NC(=O)C2CC(=O)N(CCc3ccc(F)cc3)C2)s1 (stereo not drawn)	-	-	-	-	-	-	.	.	.
COc1ccc(OC)c(S(=O)(=O)n2ccc(C)n2)c1	-	-	-	-	-	-	.	.	.
N=C(N)SCc1nc2ccccc2c(=O)n1-c1ccccc1Cl	-	-	-	135	-	-	-	-	-
O=C(CCCn1c(=O)[nH]c2ccsc2c1=O)Nc1ccc(F)cc1	-	-	-	54[inhibitor]	-	-	-	-	-
NC(=O)CSc1nnc(Cc2ccc3c(c2)OCO3)o1	-	-	-	143	-	-	1.0[inhibitor]	-	2.0
c1nc(NCC2(N3CCOCC3)CCCCC2)c2ccsc2n1	-	-	-	123	-	-	-	-	-
Cc1ccc2nc(Cl)c(C3CC(c4ccco4)=NN3S(C)(=O)=O)cc2c1 (stereo not drawn)	-	-	-	72[inhibitor]	-	-	-	-	-
Cc1coc2c1C(=O)C(=O)c1c-2ccc2c(C)cccc12	-	96	-	-	-	138	-	-	-
CN1c2ccccc2C(O)=C(C(=S)Nc2ccc(F)c(Cl)c2)S1(=O)=O	-	-	-	130	-	-	-	-	-
Oc1ccccc1CNc1cnc2ccccc2c1	-	-	-	-	-	-5.0[inhibitor]	-	-	-
O=C(CSCC(=O)N1CCOCC1)Nc1nc(-c2ccccc2)cs1	-	-	-	131	-	-	-	-	-
O=c1c2c3nc4ccccc4nc3n(/N=C/c3ccncc3)c2ncn1-c1ccccc1	-	-	-	131	.	-	-	-	-
COC(=O)c1ccc(N2NC(=O)/C(=C/c3ccc(OC)c(OC)c3)C2=O)cc1	-	-	-	-	-	-	.	.	.
Cc1[nH]n(-c2ccc(Br)cc2)c(=O)c1/C=N/NC(=O)c1ccccc1	-	-	-	-	-	-	.	.	.
C/C=C(\C)C(=O)NCCN1C2=NC[C@H](Cc3ccccc3)N2C[C@H]1Cc1ccc(O)cc1	-	-	-	-	-	153.0	-	-	-
SMILES	MEKK2mut PB1 HTS	Apaf-1 inh	UBC13 inh	MEKK3 PB1 HTS	DSG3 Ab inh	MEKK2wt PB1 HTS	MEKK2wt confirm	MEKK2mut confirm	MEKK3 confirm
O=C(CCCCCN1C(=O)c2ccccc2C1=O)Nc1ccccc1F	-	-	-	-	-	-	.	.	.
C=CCN(C(=O)CSc1nc2c(sc3ccccc32)c(=O)n1CCN(CC)CC)c1ccccc1	65	-	-	-	-	192	-	-	-
COc1ccccc1Nc1cc(C)nc2c(C)cccc12	.	.	.	.	-	.	.	.	.
COc1ccc(NC(=O)CCSCCC(=O)Nc2ccc(OC)cc2OC)c(OC)c1	-	-	-	137.0	.	-	-	-	-
COc1cc(/C=C2\C(=O)NN(c3ccccc3)C2=O)ccc1OCC(N)=O	-	-	-	134.0	.	-	-	-	-
O=C(NCCC(=O)N1CCN(C(=O)c2ccco2)CC1)c1ccc(Br)cc1	.	-	-	.	-	.	.	.	.
CC1CCCN(CCOCCOc2ccc(Br)cc2Cl)C1 (stereo not drawn)	-	-	-	150.0	-	-	-	-	-
Cc1ccc(C(C)n2cc(C(=O)NCc3ccncc3)nn2)cc1 (stereo not drawn)	-	-	-	1.0[inhibitor]	-	0.0[inhibitor]	-	-	-
O=C(CSc1nnc(NC(=O)C2CC(=O)N(c3ccc(F)cc3)C2)s1)NC1CCCC1 (stereo not drawn)	-	-	-	-	-	-	.	.	.
Cc1ccc(C)c(OCC(=O)Nc2cc(NC(=O)COc3cc(C)ccc3C)cc(C(=O)O)c2)c1	-	-	-	-	-	-	.	.	.
Cc1cnc(C(=O)OCc2nc3ccsc3c(=O)[nH]2)cn1	.	-	-	.	-	.	.	.	.
COc1ccccc1-n1c(CNC(=O)c2cccc([N+](=O)[O-])c2C)n[nH]c1=S	-	-	-	26[inhibitor]	-	36[inhibitor]	-	-	-
Cc1ccc(C(C(=O)NC2CCCC2)N(Cc2ccc(F)cc2)C(=O)c2csnn2)o1 (stereo not drawn)	-	-	-	3.0[inhibitor]	-	3.0[inhibitor]	-	-	-
NS(=O)(=O)c1ccc(CNC(=S)Nc2cc(S(=O)(=O)N3CCOCC3)ccc2Cl)cc1	.	.	.	.	-	.	.	.	.
Cc1cc(N=Nc2ccc(C)c(N=Nc3cc(C)c(N)cc3N)c2)c(N)cc1N	-	-	-	67[inhibitor]	-	-	-	-	70
COc1ccc(-c2n[nH]nc2C2=CC(=O)CC(C)(C)C2)cc1	.	.	.	.	-	.	.	.	.
O=C(O)Cc1cn(-c2ccccc2)nc1-c1ccccc1	-	-	-	-	-	-	.	.	.
CCC(CO)N=CC1=C(O)CC(c2ccccc2)CC1=O (stereo not drawn)	-	-	-	-	-	-	.	.	.
COc1ccc2[nH]c3c(c2c1)CCN1C(=O)C(CC(=O)NCc2ccco2)C[C@H](C(=O)N2CCOCC2)[C@@]31CCC1CCCC1 (stereo partly drawn)	.	-	.	.	-	.	.	.	.

Screening data (PubChem)
